Only some compounds are listed: those with a hit (about 6.7% of all), similar ones and a draw of the others.
CSC inhib: blocks cancer stem cells; cancer stem cell-like cells viability, luminescence; inhibition, % at 7.5 µM; 1.1% of 300,000 active; AID 2717; in the data active = inhibition above about 75%; tested in HMLE shEcad cells
T cruzi inh: blocks replication of Trypanosoma cruzi | 1.4% of 300,000 active | T. cruzi beta-gal in NIH3T3, luminescence, 90 h | inhibition, % (test concentration not listed);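 active = mean inhibition across valid replicates above about 55%, limit read from the data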;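 also: signal also drops with host cell toxicity which is not excluded here; 0% = plate median of DMSO wells and 100% = zero luminescence signal; higher percent means less beta-gal luminescence so fewer parasites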
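assay system = mouse NIH/3T3 fibroblasts infected with β-gal-expressing T. cruzi Tulahuen C4 | input = 5,000 NIH/3T3 host cells per well | buffer or medium = DMEM plus 2% FBS | timing = 3 h host attachment, then at least 90 h co-culture | measured by = GalScreen luminescence, 60 min | evaluation = luminescence reflecting intracellular parasite burden, expressed as percent inhibition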
CHOP inhibitor: inhibitors of CHOP induction in ER stress response; CHO-K1 CHOP-promoter luciferase, tunicamycin-induced, 15-18 h; inhibition, % at 10 µM; 3.8% of 220,000 active;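 active = compounds that reduced the stress-induced luciferase reporter signal by more than about 70% of percent inhibition, limit read from the data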;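 also: 0% = tunicamycin plus vehicle and 100% = wells without tunicamycin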
PREPL inh: inhibits the human prolyl oligopeptidase-like enzyme; Q4J6C6; recombinant PREPL, fluorescence polarization activity-based probe; inhibition, % at 5.96 µM; 0.68% of 320,000 active; in the data active = inhibition above about 43%;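 also: 0% = enzyme with DMSO and 100% = wells lacking enzyme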
Target sequence (Q4J6C6 whole entry, looked up): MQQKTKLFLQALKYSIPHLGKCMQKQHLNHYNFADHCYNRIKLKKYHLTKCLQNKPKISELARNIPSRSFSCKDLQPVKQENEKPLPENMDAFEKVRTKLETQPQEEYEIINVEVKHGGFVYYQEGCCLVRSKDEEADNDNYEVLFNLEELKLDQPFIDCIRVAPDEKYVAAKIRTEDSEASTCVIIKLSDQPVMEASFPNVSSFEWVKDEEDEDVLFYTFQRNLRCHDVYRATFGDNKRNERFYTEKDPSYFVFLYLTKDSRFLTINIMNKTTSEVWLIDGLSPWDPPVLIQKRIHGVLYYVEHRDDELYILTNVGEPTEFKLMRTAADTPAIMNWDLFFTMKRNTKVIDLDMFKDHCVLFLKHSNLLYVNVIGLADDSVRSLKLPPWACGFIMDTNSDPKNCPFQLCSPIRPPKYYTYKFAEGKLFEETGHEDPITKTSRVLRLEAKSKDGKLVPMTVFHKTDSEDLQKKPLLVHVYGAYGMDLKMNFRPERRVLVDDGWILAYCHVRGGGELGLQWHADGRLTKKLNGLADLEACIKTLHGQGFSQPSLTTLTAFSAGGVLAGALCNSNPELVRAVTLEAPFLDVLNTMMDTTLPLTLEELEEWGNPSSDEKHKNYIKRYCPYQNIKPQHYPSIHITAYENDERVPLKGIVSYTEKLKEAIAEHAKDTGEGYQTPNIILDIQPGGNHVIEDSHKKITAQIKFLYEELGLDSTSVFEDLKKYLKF
GRIN3A LBD mod: modulators (binders) of human NR3A ligand-binding domain; Tm shift relative to glycine control, % at 25 µM; NR3A LBD differential scanning fluorimetry, Tm shift; 0% = protein alone, 100% = glycine-bound protein; 2.5% of 340,000 active; AID 1259313;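 active = melting temperature shift of at least 10% of the positive control shift, at one fixed dose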
Beta apoptosis: blocks beta cell apoptosis | 0.8% of 300,000 active | protection from apoptosis, % (concentration not given with the values) | INS-1E cytokine-induced death, ATP luminescence, 48 h; percent of positive-control rescue, neutral wells zero;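 active = Every replicate reaches about 75%, or at least half do and their mean reaches it too, limit read from the data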;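 also: 0% = cytokine-treated negative control wells and 100% = positive control rescue; higher means more ATP so stronger rescue from cytokine killing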
* marks the source's active call; other numbers are inactive results; u = inconclusive; x = no result shown; + = active, no number.

SMILES	CSC inhib	T cruzi inh	CHOP inhibitor	PREPL inh	GRIN3A LBD mod	Beta apoptosis
COc1ccc(N2C(=O)c3ccccc3C2=O)cc1	2	-15	0	8	0	-3
Cc1ccc(-c2nc(NC(=O)c3nn(C)cc3[N+](=O)[O-])sc2C)cc1C	x	64*	38	0	-2	107*
Cc1cc(C(=O)Nn2c(-c3ccc(Br)cc3)nc3ccccc3c2=O)ccc1[N+](=O)[O-]	38	16	91*	-13	8	4
Brc1cc(Br)c2nc(-c3cccs3)ccc2c1	-1	13	69	-5	3	-3
CN1CCN(c2ccc(S(=O)(=O)N3CCCCC3)cc2NC(=O)/C=C/c2ccc(Cl)c([N+](=O)[O-])c2)CC1	98*	60*	x	35	-6	x
Cc1ccc(NC(=O)C(OC(=O)c2ccc(F)cc2)c2ccccc2)cc1Cl (configuration not stated)	-2	-2	73*	-1	1	1
COc1ccc(-c2ccc(C(C)=O)cc2)cc1[C@H]1[C@H]2C=CC[C@@H](C)[C@@H]2C(=O)N1Cc1ccccc1	19	60*	26	7	1	12
CCN(CC)C(=O)c1ccc(S(=O)(=O)N2CCC(c3nc4ccccc4s3)CC2)cc1	15	9	74*	-13	1	100*
Cc1ccc(S(=O)(=O)N(CC(=O)Nc2cccc(N(C)S(C)(=O)=O)c2)c2ccc(Cl)c(Cl)c2)cc1	x	70*	19	-11	7	x
Cc1cc(/C=C2\SC(=S)NC2=O)c(C)n1-c1cccc(O)c1	1	-14	-10	1	2	-1
O=C(CSC1=NC(=O)C(c2ccccc2)C(=O)N1)Nc1cccc(Cl)c1 (configuration not stated)	x	-15	13	-4	-1	-7
CCOC(=O)c1nnn(-c2nonc2N)c1C	-6	-4	17	8	0	-3
COc1ccccc1C(=O)NC(=O)COC(=O)CNC(=O)c1ccccc1F	10	x	x	14	-2	0
Cc1ccc2nc(/C=C/c3cccc(F)c3)ccc2c1	16	9	96*	-6	-30	-1
[N-]=C=C1C(=S)NC(=O)[C@H]([n+]2ccccc2)[C@H]1c1ccc(Cl)cc1	-14	2	13	15	12*	3
CCOc1ccccc1N1CCN(Cc2cccc(OC)c2O)CC1	0	-19	57	10	2	-3
O=C(/C=C/c1cccnc1)c1ccccc1O	-4	4	-66	-8	15*	3
NC(=O)N/N=C/c1cn(-c2ccccc2)nc1-c1cccs1	28	-1	5	-2	1	19
Cc1ccccc1-n1c(SCC(=O)N/N=C/c2sccc2C)nc2ccccc2c1=O	38	10	27	11	3	16
O=S(=O)(Nc1ccccn1)c1cccc(S(=O)(=O)c2ccc(Br)cc2)c1	15	-11	3	6	14*	-4
O=C(NNC(=O)c1ccccc1O)c1cccc(Br)c1	9	3	x	1	-1	0
CCn1c(C)c(C(C)=O)c(NCc2ccccc2)nc1=S	-5	0	13	42	14*	-9
CCCn1c(=O)c(C(=O)N/N=C/c2ccc(F)cc2)c(O)c2ccccc21	9	-11	44	7	19*	18
COc1ccc2nc(NC(=O)c3cccc(-c4cc5ccccc5oc4=O)c3)sc2c1	u	25	105*	-4	8	24
Cc1nn(CCCC(=O)NCc2ccc(Cl)cc2)c(C)c1[N+](=O)[O-]	-3	-8	58	-22	12*	-3
SMILES	CSC inhib	T cruzi inh	CHOP inhibitor	PREPL inh	GRIN3A LBD mod	Beta apoptosis
CCc1cc(C(=O)NC2CCCc3c2cnn3-c2cccc(C)c2C)n(C)n1 (configuration not stated)	6	2	x	1	-2	99*
CCc1cc(C(=O)N2CCN(c3ncccn3)CC2)sc1C	-11	-9	x	-4	-2	-3
COc1cc(/C=N/NC(=O)c2cccc(C(=O)N/N=C/c3ccc(O)c(OC)c3)n2)ccc1O	11	-2	x	x	-2	-1
COc1ccc(-c2sc3cc4c(cc3c2C#Cc2cncn2C)OCO4)cc1	67	x	x	1	-1	-3
CSc1ccccc1NC(=O)CN(C)C(=O)C1CCN(C(=O)Nc2ccccc2)CC1	7	2	x	5	2	-1
C1=C(c2sc3ccccc3c2-c2ccc(OCCN3CCOCC3)cc2)CCCC1	88*	x	x	-1	8	2
Cc1ccc2nc(-c3ccc(NC(=O)CSCC(=O)O)cc3)sc2c1	27	-4	-4	-13	1	-3
Sc1oc(-c2ccccc2)cc1C=Nc1ccccc1	0	39	-11	11	14*	6
COc1ccc2nc(NC(=O)Nc3ccccc3)sc2c1	x	0	26	5	23*	x
NNc1nc2sc3c(c2c(=O)[nH]1)CCc1ccccc1-3	-5	-37	7	11	-5	-7
COc1cccc(/C=C2/SC(=S)N(CC(=O)NNC(=O)c3ccccc3O)C2=O)c1	x	-8	x	13	15*	-1
CC(C)N1C/C(=C/c2ccsc2)C(=O)/C(=C/c2ccsc2)C1	22	23	66	3	-2	-1
Cc1[nH]n(-c2ccccc2)c(=S)c1C=Nc1cccc([N+](=O)[O-])c1	-11	-10	80*	5	6	-7
CCOC(=O)c1c(C)[nH]c2c1cc(O)c1ccccc12	7	8	50	2	-10	-5
COc1cc(/C=C/C(=O)Nc2ccc(C(C)=O)cc2)cc(OC)c1OC	-10	-13	2	6	0	x
COc1ccc(C(=O)Nc2ccc(S(=O)(=O)Nc3cnc4ccccc4n3)cc2)cc1	-23	2	x	-5	-1	2
COC(=O)c1ccc(-c2ccc(OC)c([C@H]3[C@H]4C=CC[C@@H](C)[C@@H]4C(=O)N3Cc3ccccc3)c2)cc1	21	47	21	9	-2	-10
Cc1cc(C(C)(C)C)oc1C(=O)OCC(=O)NC1CCCCC1	-2	-13	13	5	-1	-3
c1ccc(CN2CCN(c3ncnc4c3[nH]c3ccccc34)CC2)cc1	x	14	87*	14	-6	65
COc1cccc(COc2cc3ccccc3nc2C)c1	15	-28	61	1	2	98*
O=C(N/N=C/C1CC2CCC1C2)c1c[nH]c2ccccc12 (configuration not stated)	1	-16	5	8	-16	-1
CC(C)CCn1c(=O)c2ccccc2c2ccccc2c1=O	x	x	78*	0	-14	2
N#C/C(=C(/O)c1ccc2c(c1)OCO2)c1nc2cc(C(F)(F)F)ccc2s1	79*	-16	x	8	4	15
C[C@@H]1C(=O)N(c2ccccc2)[C@@H]1c1ccncc1	x	x	x	x	-2	x
